Assay results taken from ChEMBL document CHEMBL1139834, “Synthesis and structure-activity relationships of new benzodioxinic lactones as potential anticancer drugs” (J Med Chem, 2007).
The source made the active and inactive calls. No cut-off for these calls is given here.

What was measured:
Homo sapiens = species on record: Homo sapiens; assay: Inhibition of topoisomerase 2 assessed by DNA cleavage complex formation assay
In short: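 Cleavage complex formed on pYRG plasmid DNA by human topoisomerase II purified from placenta. Linear DNA product quantified by densitometry relative to ellipticine.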

MOLT-4 = assay: Antitumor activity against human MOLT4 cell line; assay type: functional
In short: (§1)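 Human tumour cell line panel. GI50 is the concentration giving 50% growth inhibition, averaged over at least two determinations. LC50 is the concentration killing 50% of cells in a […] assay.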

DU-145 = assay: Antitumor activity against human DU145 cell line; assay type: functional; in short: as §1
HCT-15 = assay: Antitumor activity against human HCT15 cell line; assay type: functional; in short: as §1
SK-MEL-28 = assay: Antitumor activity against human SKMEL28 cell line; assay type: functional; in short: as §1
T47D = assay: Antitumor activity against human T47D cell line; assay type: functional
In short: (§2)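 Human tumour cell lines from a selected panel. GI50 is the concentration giving 50% growth inhibition, averaged from at least two determinations. LC50 is the concentration killing 50% of cells in a […] assay.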

PC-3 = assay: Antitumor activity against human PC3 cell line; assay type: functional; in short: as §1
K562 = assay: Antitumor activity against human K562 cell line; assay type: functional; in short: as §1
NCI-H460 = assay: Antitumor activity against human NCI-H460 cell line; assay type: functional; in short: as §1
L1210 [1] = assay: Cytotoxicity against mouse L1210 cell line; assay type: cell-based; details: Mus musculus, L1210
In short: (§3)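 Cells grown at 37 °C under 5% CO2 in medium with 2 mM L-glutamine, penicillin, streptomycin and 20% heat-inactivated horse serum. Drug in DMSO (0.5% final) added to exponentially growing cells seeded at 0.8 × 10^5 cells/mL. Coulter counting in quadruplicate at 48 h (L1210) or 96 h (HT-29). IC50 from probit of % growth inhibition versus log dose; four independent runs in triplicate.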

UO-31 = assay: Antitumor activity against human UO31 cell line; assay type: functional; in short: as §2
LOX IMVI = assay: Antitumor activity against human LOX IMVI cell line; assay type: functional; in short: as §1
[2] = Antitumor activity against human IGROVI cell line; assay type: functional; in short: as §1
HCT-116 = assay: Antitumor activity against human HCT116 cell line; assay type: functional; in short: as §1
A549 = assay: Antitumor activity against human A549 cell line; assay type: functional; in short: as §1
NCI-H522 = assay: Antitumor activity against human NCI-H522 cell line; assay type: functional; in short: as §1
[3] = Effect on DNA sequence recognition assessed by DNase I footprinting assay; assay type: functional
OVCAR-3 = assay: Antitumor activity against human OVCAR-3 cell line; assay type: functional; in short: as §1
786-0 = assay: Antitumor activity against human 7860 cell line; assay type: functional; in short: as §1
U-251 = assay: Antitumor activity against human U251 cell line; assay type: functional; in short: as §2
KM12 = assay: Antitumor activity against human KM12 cell line; assay type: functional; in short: as §1
CAKI-1 = assay: Antitumor activity against human CAKI1 cell line; assay type: functional; in short: as §1
L1210 [4] = assay: Cell cycle arrest in mouse L1210 cell line by accumulation at G2/M phase at 5 uM after 24 hrs; assay type: functional
In short: (§4)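 L1210 cells in RPMI 1640 with 2 mM L-glutamine, penicillin, streptomycin and 20% heat-inactivated horse serum, 5% CO2, 37 °C, exposed to several drug concentrations. Cells fixed in 70% ethanol, washed, stained 30 min at room temperature with propidium iodide plus RNAse in PBS, then flow cytometry. Read-out is percentage of cells in each cycle phase after 24 h exposure.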

HL-60 = assay: Antitumor activity against human HL60 cell line; assay type: functional; in short: as §1
SR = assay: Antitumor activity against human SR cell line; assay type: functional; in short: as §2
HT-29 = assay: Cytotoxicity against human HT29 cell line; assay type: cell-based; in short: as §3
SNB-75 = assay: Antitumor activity against human SNB75 cell line; assay type: functional; details: read-out: LC50 (the source's name); in short: as §2
UACC-257 = assay: Antitumor activity against human UACC257 cell line; assay type: functional; in short: as §2
OVCAR-8 = assay: Antitumor activity against human OVCAR8 cell line; assay type: functional; in short: as §1
COLO 205 = assay: Antitumor activity against human Colo205 cell line; assay type: functional; in short: as §1
MDA-MB-231 = assay: Antitumor activity against human MDA-MB-231 cell line; assay type: functional; in short: as §1
Hs-578T = assay: Antitumor activity against human HS578T cell line; assay type: functional; in short: as §1
SK-MEL-2 = assay: Antitumor activity against human SKMEL2 cell line; assay type: functional; in short: as §1
OVCAR-5 = assay: Antitumor activity against human OVCAR5 cell line; assay type: functional; in short: as §1
M14 = assay: Antitumor activity against human M14 cell line; assay type: functional; in short: as §1
NCI-H23 = assay: Antitumor activity against human NCI-H23 cell line; assay type: functional; in short: as §1
RXF 393 = assay: Antitumor activity against human RXF393 cell line; assay type: functional; in short: as §1
RPMI-8226 = assay: Antitumor activity against human RPMI8226 cell line; assay type: functional; in short: as §1
HOP-92 = assay: Antitumor activity against human HOP92 cell line; assay type: functional; in short: as §1
ACHN = assay: Antitumor activity against human ACHN cell line; assay type: functional; in short: as §1
SN12C = assay: Antitumor activity against human SN12C cell line; assay type: functional; in short: as §1
EKVX = assay: Antitumor activity against human EKVX cell line; assay type: functional; in short: as §1
L1210 [5] = assay: Cell cycle arrest in mouse L1210 cell line by accumulation at 8N phase at 5 uM after 24 hrs; assay type: functional; in short: as §4
NCI/ADR-RES = assay: Antitumor activity against human NCI/ADRRES cell line; assay type: functional; in short: as §1
SF-295 = assay: Antitumor activity against human SF295 cell line; assay type: functional; in short: as §1
SK-MEL-5 = assay: Antitumor activity against human SKMEL5 cell line; assay type: functional; in short: as §1
NCI-H226 = assay: Antitumor activity against human NCI-H226 cell line; assay type: functional; in short: as §1
SW-620 = assay: Antitumor activity against human SW620 cell line; assay type: functional; in short: as §2
[6] = read-out: LC50 (the source's name)

Compound: CCCCc1c2c(c(C)c3c1C(=O)OC3)Oc1ccccc1O2
- Activity (Homo sapiens): inactive
- GI50 (MOLT-4): 0.447 µM
- CC50 (MOLT-4; [6]): 100 µM
- GI50 (DU-145): 1.82 µM
- CC50 (DU-145; [6]): 100 µM
- GI50 (HCT-15): 0.589 µM
- CC50 (HCT-15; [6]): 100 µM
- GI50 (SK-MEL-28): 39.8 µM
- CC50 (SK-MEL-28; [6]): 100 µM
- GI50 (T47D): 6.46 µM
- CC50 (T47D; [6]): 100 µM
- GI50 (PC-3): 0.437 µM
- CC50 (PC-3; [6]): 100 µM
- GI50 (K562): 0.38 µM
- CC50 (K562; [6]): 100 µM
- GI50 (NCI-H460): 0.372 µM
- CC50 (NCI-H460; [6]): 100 µM
- IC50 (L1210 [1]): 2.4 µM
- GI50 (UO-31): 2.24 µM
- CC50 (UO-31; [6]): 100 µM
- GI50 (LOX IMVI): 1.23 µM
- CC50 (LOX IMVI; [6]): 100 µM
- GI50 [2]: 0.282 µM
- CC50 [2, 6]: 10 µM
- GI50 (HCT-116): 0.38 µM
- CC50 (HCT-116; [6]): 50 µM
- GI50 (A549): 0.603 µM
- CC50 (A549; [6]): 70 µM
- GI50 (NCI-H522): 0.234 µM
- CC50 (NCI-H522; [6]): 100 µM
- Activity [3]: inactive
- GI50 (OVCAR-3): 0.525 µM
- CC50 (OVCAR-3; [6]): 100 µM
- GI50 (786-0): 0.562 µM
- CC50 (786-0; [6]): 50 µM
- GI50 (U-251): 0.525 µM
- CC50 (U-251; [6]): 40 µM
- GI50 (KM12): 0.49 µM
- CC50 (KM12; [6]): 100 µM
- GI50 (CAKI-1): 26.3 µM
- CC50 (CAKI-1; [6]): 100 µM
- Activity (L1210 [4]): 67%
- GI50 (HL-60): 0.245 µM
- CC50 (HL-60; [6]): 100 µM
- GI50 (SR): 0.132 µM
- CC50 (SR; [6]): 100 µM
- IC50 (HT-29): 0.58 µM
- CC50 (SNB-75): 90 µM
- GI50 (UACC-257): 0.302 µM
- CC50 (UACC-257; [6]): 100 µM
- GI50 (OVCAR-8): 3.55 µM
- CC50 (OVCAR-8; [6]): 100 µM
- GI50 (COLO 205): 0.741 µM
- CC50 (COLO 205; [6]): 100 µM
- GI50 (MDA-MB-231): 2.34 µM
- CC50 (MDA-MB-231; [6]): 100 µM
- GI50 (Hs-578T): 0.363 µM
- CC50 (Hs-578T; [6]): 100 µM
- GI50 (SK-MEL-2): 0.363 µM
- CC50 (SK-MEL-2; [6]): 100 µM
- GI50 (OVCAR-5): 7.59 µM
- CC50 (OVCAR-5; [6]): 100 µM
- GI50 (M14): 0.603 µM
- CC50 (M14; [6]): 100 µM
- GI50 (NCI-H23): 2.63 µM
- CC50 (NCI-H23; [6]): 100 µM
- GI50 (RXF 393): 0.977 µM
- CC50 (RXF 393; [6]): 100 µM
- GI50 (RPMI-8226): 0.759 µM
- CC50 (RPMI-8226; [6]): 100 µM
- GI50 (HOP-92): 5.75 µM
- CC50 (HOP-92; [6]): 100 µM
- GI50 (ACHN): 3.72 µM
- CC50 (ACHN; [6]): 100 µM
- GI50 (SN12C): 1.26 µM
- CC50 (SN12C; [6]): 100 µM
- GI50 (EKVX): 2.95 µM
- CC50 (EKVX; [6]): 100 µM
- Activity (L1210 [5]): 67%
- GI50 (NCI/ADR-RES): 0.437 µM
- CC50 (NCI/ADR-RES; [6]): 100 µM
- GI50 (SF-295): 0.447 µM
- CC50 (SF-295; [6]): 100 µM
- GI50 (SK-MEL-5): 0.427 µM
- CC50 (SK-MEL-5; [6]): 100 µM
- GI50 (NCI-H226): 1.86 µM
- CC50 (NCI-H226; [6]): 100 µM
- GI50 (SW-620): 0.525 µM
- CC50 (SW-620; [6]): 100 µM
